Data: ChEMBL document CHEMBL3779810, “Potent, Selective, and Orally Bioavailable Inhibitors of VPS34 Provide Chemical Tools to Modulate Autophagy in Vivo” (ACS Med Chem Lett, 2016)
Active and inactive are the calls of the source. The calls are words filed in the database; no cut-off is given here.

Legend:
[1] = target: T1, Phosphatidylinositol 3-kinase catalytic subunit type 3 (Homo sapiens, UniProt Q8NEB9); assay: Inhibition of recombinant human VPS34 using L-alpha-phosphatidylinositol as substrate incubated for 10 mins by luminescence based ATP detection assay
T1 sequence (Q8NEB9 whole entry): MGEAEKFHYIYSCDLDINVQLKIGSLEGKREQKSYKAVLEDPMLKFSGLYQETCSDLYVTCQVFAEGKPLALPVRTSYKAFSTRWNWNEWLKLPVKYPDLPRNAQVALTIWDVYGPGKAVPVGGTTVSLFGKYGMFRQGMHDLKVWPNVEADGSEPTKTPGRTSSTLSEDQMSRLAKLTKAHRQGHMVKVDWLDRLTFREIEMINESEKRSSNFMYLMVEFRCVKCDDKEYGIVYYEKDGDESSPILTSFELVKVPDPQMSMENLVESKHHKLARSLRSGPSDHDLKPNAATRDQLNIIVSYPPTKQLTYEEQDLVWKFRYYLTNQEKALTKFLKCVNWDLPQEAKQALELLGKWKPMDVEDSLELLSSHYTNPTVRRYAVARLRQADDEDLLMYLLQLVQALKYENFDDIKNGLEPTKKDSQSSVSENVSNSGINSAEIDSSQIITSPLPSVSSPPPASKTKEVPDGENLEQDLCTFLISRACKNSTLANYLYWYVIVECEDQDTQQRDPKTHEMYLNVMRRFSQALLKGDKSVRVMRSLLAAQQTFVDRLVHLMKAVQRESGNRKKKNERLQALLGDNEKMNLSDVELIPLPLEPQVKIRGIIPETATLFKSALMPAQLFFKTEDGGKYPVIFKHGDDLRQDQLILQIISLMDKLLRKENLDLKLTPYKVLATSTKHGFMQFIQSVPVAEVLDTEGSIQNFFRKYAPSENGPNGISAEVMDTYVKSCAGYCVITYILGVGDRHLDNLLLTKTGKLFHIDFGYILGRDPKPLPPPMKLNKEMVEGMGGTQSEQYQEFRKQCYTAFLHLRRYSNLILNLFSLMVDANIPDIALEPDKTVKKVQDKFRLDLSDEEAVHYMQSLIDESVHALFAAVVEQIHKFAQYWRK
Summary of the method: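 VPS34 biochemical IC50 was measured with a luminescence-based ATP detection read-out.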

[2] = target: T1, Phosphatidylinositol 3-kinase catalytic subunit type 3; assay: Inhibition of VPS34 in human DLD1 cells assessed as prevention of NCOA4 protein degradation at 1 to 10 uM incubated for 24 hrs by Western blot analysis; format: cell-based; details: DLD-1
[3] = target: T1, Phosphatidylinositol 3-kinase catalytic subunit type 3; assay: Inhibition of VPS34 in human DLD1 cells assessed as prevention of NBR1 protein degradation at 1 to 10 uM incubated for 24 hrs by Western blot analysis; format: cell-based; details: DLD-1
[4] = target: T1, Phosphatidylinositol 3-kinase catalytic subunit type 3; assay: Inhibition of VPS34 in human DLD1 cells assessed as prevention of FTH1 protein degradation at 1 to 10 uM incubated for 24 hrs by Western blot analysis; format: cell-based; details: DLD-1
[5] = Intrinsic clearance in mouse liver microsomes by LC-MS/MS analysis; format: ADME; details: read-out: CLH
[6] = target: T1, Phosphatidylinositol 3-kinase catalytic subunit type 3; assay: Inhibition of VPS34 in human DLD1 cells assessed as prevention of p62 degradation at 1 to 10 uM incubated for 24 hrs by Western blot analysis; format: cell-based; details: DLD-1
[7] = target: T1, Phosphatidylinositol 3-kinase catalytic subunit type 3; assay: Inhibition of VPS34 in human DLD1 cells assessed as prevention of NDP52 protein degradation at 1 to 10 uM incubated for 24 hrs by Western blot analysis; format: cell-based; details: DLD-1
[8] = target: T2, Phosphatidylinositol 4,5-bisphosphate 3-kinase catalytic subunit delta isoform (Homo sapiens, UniProt O00329); assay: Inhibition of PI3Kdelta (unknown origin)
T2 sequence (O00329 whole entry): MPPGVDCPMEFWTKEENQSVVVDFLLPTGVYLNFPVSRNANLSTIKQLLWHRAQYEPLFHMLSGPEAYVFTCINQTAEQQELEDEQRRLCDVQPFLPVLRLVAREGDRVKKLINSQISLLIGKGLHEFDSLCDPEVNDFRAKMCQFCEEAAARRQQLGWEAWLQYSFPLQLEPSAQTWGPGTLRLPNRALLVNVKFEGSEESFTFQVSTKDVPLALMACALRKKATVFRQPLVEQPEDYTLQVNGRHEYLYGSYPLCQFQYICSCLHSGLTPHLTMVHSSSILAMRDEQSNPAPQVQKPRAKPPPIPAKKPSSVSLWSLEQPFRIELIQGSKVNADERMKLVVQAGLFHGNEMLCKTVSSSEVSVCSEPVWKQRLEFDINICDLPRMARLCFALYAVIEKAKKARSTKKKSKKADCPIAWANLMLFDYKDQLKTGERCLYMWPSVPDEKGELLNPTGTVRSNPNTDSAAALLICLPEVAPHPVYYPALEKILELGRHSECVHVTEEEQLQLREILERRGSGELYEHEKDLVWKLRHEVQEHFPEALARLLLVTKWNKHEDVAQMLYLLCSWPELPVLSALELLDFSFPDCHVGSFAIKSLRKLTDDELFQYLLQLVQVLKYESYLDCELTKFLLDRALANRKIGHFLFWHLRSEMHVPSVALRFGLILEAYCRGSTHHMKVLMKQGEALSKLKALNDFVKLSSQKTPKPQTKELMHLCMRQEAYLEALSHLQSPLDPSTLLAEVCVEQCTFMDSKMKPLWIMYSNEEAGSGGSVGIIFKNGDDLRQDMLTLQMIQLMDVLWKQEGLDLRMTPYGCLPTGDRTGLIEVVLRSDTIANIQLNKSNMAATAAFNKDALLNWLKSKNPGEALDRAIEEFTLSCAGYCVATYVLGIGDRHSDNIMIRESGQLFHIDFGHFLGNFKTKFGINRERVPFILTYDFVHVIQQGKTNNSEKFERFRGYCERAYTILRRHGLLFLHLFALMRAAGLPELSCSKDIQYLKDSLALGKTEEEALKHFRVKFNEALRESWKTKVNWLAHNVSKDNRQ

SMILES	IC50 [1]	CLint scaled [5]	also measured
CNc1ncc(-c2ccnc(NC3CCCCC3)n2)c(CC2CC2)n1	3400 nM	–	–
CNc1ncc(-c2ccnc(NCCCO)n2)c(CC2CC2)n1	6300 nM	–	–
CNc1ncc(-c2ccnc(N[C@H]3CC[C@H](N)CC3)n2)c(CC2CC2)n1	410 nM	–	–
Nc1ncc(-c2ccnc(Nc3ccncc3)n2)c(CC2CC2)n1	–	72.8 mL/min/kg	inhibition [2]: Active; inhibition [3]: Active; inhibition [4]: Active; inhibition [6]: Active; inhibition [7]: Active
CC(C)(C)CNc1ncc(-c2ccnc(Nc3ccncc3)n2)c(CC2CC2)n1	–	67 mL/min/kg	IC50 [8]: 500 nM
c1ccc(CNc2ncc(-c3ccnc(Nc4ccncc4)n3)c(CC3CC3)n2)cc1	–	74.8 mL/min/kg	IC50 [8]: 3700 nM
CNc1ncc(-c2ccnc(Nc3cnc4ccccc4c3)n2)c(CC2CC2)n1	130 nM	–	–
